As usually defined, the IC50 is the concentration that inhibits the measured activity by half. As usually defined, the inhibition is the share of the control response that was lost under treatment. The Ki is a dissociation constant, usually derived from enzyme kinetics or from competition with a known ligand.

In ChEMBL document CHEMBL3352274, “Oxadiazoles and thiadiazoles: novel α-glucosidase inhibitors” (Bioorg Med Chem, 2014) one finds IC50, inhibition and Ki data, which are given here for 38 molecules.

The structures appear in SMILES notation.

A short description of test [1]: Inhibition of alpha-glucosidase (unknown origin) using p-nitrophenyl-alpha-D-glucopyranoside substrate measured up to 30 mins by multiplate spectrophotometry. Further details: species or system Homo sapiens; call rule not given here. The procedure, abridged: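 Enzyme 0.2 U/mL in phosphate buffered saline, preincubated with test compounds at various concentrations, 15 min, 37 °C. Assay in 0.1 M phosphate buffer pH 6.8 at 37 °C. Triplicate reactions, acarbose as standard. % inhibition = 100 − (OD test/OD control) × 100. IC50 by enzyme kinetics fitting.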

Test [2] deals with Carbonic anhydrase 2 (Bos taurus) (UniProt P00921). Kind of test: Inhibition of carbonic anhydrase 2 (unknown origin) using 4-NPA substrate after 15 mins by spectrophotometry.
For a further test, the system named is 3T3. Kind of test: Cytotoxicity against […] 3T3 cells by MTT assay. The settings on record: Mus musculus, NIH3T3. On the technique in general: Tetrazolium dyes change colour on reduction, which living cells bring about.
Another test has as its system Serpentes. Kind of test: (§1) Inhibition of snake venom phosphodiesterase 1 using bis(p-nitrophenyl) phosphate substrate after 30 mins by spectrophotometry. Further details: concentration or dose not given beside the values. The procedure, abridged: (§2)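 Assayed in 33 mM Tris–HCl buffer (pH 8.8) with 30 mM Mg-acetate as co-factor, 0.000742 U of enzyme and 0.33 mM substrate. After 30 min of incubation, activity was followed at 37 °C as p-nitrophenol release at 410 nm. Initial rates were taken as change in OD/min. All reactions were run in triplicate, with EDTA as positive control.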

Test [3] in a line: as §1. Further details: species or system Serpentes. The procedure, abridged: as §2
Test [4] in a line: Non-competitive inhibition of alpha-glucosidase (unknown origin) by Lineweaver-Burk plot. Further details: species or system Homo sapiens. In a few lines:
(§3)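 Mode of inhibition from Lineweaver–Burk plots (1/rate vs 1/substrate concentration) at varying inhibitor concentrations, tracking Km and Vmax. Ki from secondary re-plots of Lineweaver–Burk slopes vs inhibitor concentration and from Dixon plots (1/rate vs inhibitor concentration). Each point mean of three experiments.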

The nature of test [5]: Competitive inhibition of alpha-glucosidase (unknown origin) by Lineweaver-Burk plot. Further details: species or system Homo sapiens. The procedure, abridged:
as §3

On to `O=C(CSc1nnc(SCC(=O)c2cccc(F)c2)s1)c1cccc(F)c1`, for which the IC50 in test [1] (read-out: IC50) amounted to 24.6 µM.

As for `COc1ccc(C(=O)CSc2nnc(-c3ccc(OCc4ccccc4)cc3)o2)cc1`, the IC50 entry in test [1] is listed as “Not Active”.

Take `O=C(CSc1nnc(-c2ccc(Cl)cc2)o1)c1cccc(F)c1`: in test [1] (read-out: IC50), the IC50 amounted to 49.1 µM.

Regarding `O=C(CSc1nnc(-c2ccc(Cl)cc2)o1)c1cc2ccccc2oc1=O`, in test [1], the IC50 result was “Not Active”.

For the molecule `COc1ccccc1C(=O)CSc1nnc(-c2ccc(OCc3ccccc3)cc2)o1`, the IC50 entry is “Not Active” in test [2], greater than 30 µM in the test on 3T3, “Not Active” in test [3] and 11.8 µM in test [1] (read-out: IC50). In addition, the values for the inhibition (in test [2]; in the test with Serpentes) were 33% and 8.5%, respectively. In test [4], this molecule came in with a Ki of 4.36 µM.

Turning to `O=C(CSc1nnc(-c2cccnc2)o1)c1cc2ccccc2oc1=O`, the IC50 result in test [1] is “Not Active”.

With `O=C(CSc1nnc(SCC(=O)c2ccc(Br)cc2)s1)c1ccc(Br)cc1`, the IC50 in test [1] (read-out: IC50) worked out at 166 µM.

Consider `O=C(CSc1nnc(-c2ccc(Cl)cc2)o1)c1cccc(Cl)c1`, for which, in test [1], the IC50 result is on record as “Not Active”.

For `COc1ccc(C(=O)CSc2nnc(-c3ccccc3)o2)cc1`, in test [1], the IC50 result was “Not Active”.

For `O=C(CSc1nnc(-c2cccnc2)o1)c1cccc(O)c1`, in test [1], the IC50 entry is “Not Active”.

Regarding `O=C(CSc1nnc(-c2ccccc2)o1)c1cccc(O)c1`, in test [1] (read-out: IC50), the IC50 is 112 µM.

With `O=C(CSc1nnc(-c2ccccc2)o1)c1cccc(F)c1`, in test [1], the IC50 result is on record as “Not Active”.

For the molecule `O=C(CSc1nnc(-c2cccnc2)o1)c1ccc(Cl)cc1`, the IC50 result in test [1] is “Not Active”.

With `COc1ccc(C(=O)CSc2nnc(SCC(=O)c3ccc(OC)cc3)s2)cc1`, in test [1], the 50% inhibitory concentration (IC50) result is “Not Active”.

As for `COc1ccccc1C(=O)CSc1nnc(-c2ccc(Cl)cc2)o1`, in test [1] (read-out: IC50), the IC50 was determined as 81.6 µM.

In the case of `O=C(CSc1nnc(SCC(=O)c2ccc(-c3ccccc3)cc2)s1)c1ccc(-c2ccccc2)cc1`, the IC50 in test [1] (read-out: IC50) came out at 51.8 µM.

`O=C(CSc1nnc(SCC(=O)c2ccc([N+](=O)[O-])cc2)s1)c1ccc([N+](=O)[O-])cc1`: in test [1], the IC50 entry is “Not Active”.

`O=C(CSc1nnc(-c2cccnc2)o1)c1ccc(-c2ccccc2)cc1`: in test [1] (read-out: IC50), the IC50 amounted to 125 µM.

`O=C(CSc1nnc(SCC(=O)c2ccc(Cl)c(Cl)c2)s1)c1ccc(Cl)c(Cl)c1`: in test [1], the IC50 entry was “Not Active”.

Turning to `O=C(CSc1nnc(SCC(=O)c2cccc(O)c2)s1)c1cccc(O)c1`, the IC50 entry is “Not Active” in test [2], greater than 30 µM in the test on 3T3, “Not Active” in test [3] and 20.4 µM in test [1] (read-out: IC50). The figures for the inhibition (in test [2]; with Serpentes) were 42.9% and 4.6%, respectively. Moreover, the Ki in test [4] is 14.3 µM.

Consider `COc1ccccc1C(=O)CSc1nnc(SCC(=O)c2ccccc2OC)s1`, for which the IC50 in test [1] (read-out: IC50) amounted to 94.3 µM.

Turning to `COc1cccc(C(=O)CSc2nnc(-c3ccccc3)o2)c1`, the IC50 in test [1] (read-out: IC50) is 184 µM.

In the case of `O=C(CSc1nnc(-c2cccnc2)o1)c1ccc([N+](=O)[O-])cc1`, in test [1], the IC50 result was “Not Active”.

In the case of `O=C(CSc1nnc(-c2ccc(Cl)cc2)o1)c1ccc(Cl)cc1`, the IC50 result in test [1] is listed as “Not Active”.

For `O=C(CSc1nnc(-c2ccccc2)o1)c1ccc(Br)cc1`, the IC50 result in test [1] is reported as “Not Active”.

As for `COc1ccc(C(=O)CSc2nnc(-c3ccc(Cl)cc3)o2)cc1`, the IC50 entry in test [1] is recorded as “Not Active”.

Turning to `O=C(CSc1nnc(-c2ccc(OCc3ccccc3)cc2)o1)c1cccc(O)c1`, the IC50 result in test [2] is “Not Active”; in the test with 3T3, greater than 30 µM; in test [3], “Not Active”; in test [1] (read-out: IC50) it was 17.9 µM. Further, the values for the inhibition (in test [2]; in the test on Serpentes) were 48.2% and 1.8%, respectively. This molecule returned a Ki in test [4] of 11.2 µM.

On to `O=C(CSc1nnc(-c2cccnc2)o1)c1cccc(F)c1`, for which, in test [1], the half-inhibitory concentration (IC50) entry is “Not Active”.

For the molecule `C[C@H]1O[C@H](O[C@H]2[C@H](O)[C@@H](O)[C@@H](O[C@H]3[C@H](O)[C@@H](O)C(O)O[C@@H]3CO)O[C@@H]2CO)[C@H](O)[C@@H](O)[C@@H]1N[C@H]1C=C(CO)[C@@H](O)[C@H](O)[C@H]1O` (some centres undefined) [ACARBOSE], the IC50 in test [1] (read-out: IC50) was 937 µM. Further, in test [5], the affinity, expressed as Ki, was 890 µM.

With `O=C(CSc1nnc(-c2ccc(Cl)cc2)o1)c1cccc(O)c1`, the IC50 entry was “Not Active” in test [2], greater than 30 µM in the test on 3T3, “Not Active” in test [3] and 24.1 µM in test [1] (read-out: IC50). Further, the inhibition in test [2] came out at 9%; in the test with Serpentes, 26%. The molecule further yielded a Ki in test [4] of 12 µM.

Take `O=C(CSc1nnc(-c2ccccc2)o1)c1ccc(Cl)cc1`: the IC50 result in test [1] is on record as “Not Active”.

On to `O=C(CSc1nnc(-c2ccccc2)o1)c1cccc(Cl)c1`, for which, in test [1], the IC50 result is listed as “Not Active”.

For the molecule `O=C(CSc1nnc(SCC(=O)c2ccc(Cl)cc2)s1)c1ccc(Cl)cc1`, in test [1], the IC50 entry was “Not Active”.

Consider `O=C(CSc1nnc(-c2ccccc2)o1)c1ccc(Cl)c(Cl)c1`, for which the IC50 in test [1] (read-out: IC50) stood at 74.2 µM.

For `O=C(CSc1nnc(-c2ccc(Cl)cc2)o1)c1ccc(-c2ccccc2)cc1`, in test [1], the IC50 entry is given as “Not Active”.

`COc1cccc(C(=O)CSc2nnc(-c3ccc(Cl)cc3)o2)c1`: in test [1], the IC50 entry is “Not Active”.

For the molecule `O=C(CSc1nnc(-c2cccnc2)o1)c1ccc(Br)cc1`, in test [1], the IC50 result is listed as “Not Active”.

In the case of `O=C(CSc1nnc(SCC(=O)c2ccccc2)s1)c1ccccc1`, the IC50 result in test [2] was “Not Active”; in the test on 3T3, greater than 30 µM; in test [3], “Not Active”; in test [1] (read-out: IC50), 10.8 µM. Further, the inhibition came to 33.8% in test [2] and 12.3% in the test on Serpentes. For the same molecule, the Ki in test [5] was 6 µM.
